In ChEMBL document CHEMBL2401724, “Synthesis and structure--activity relationships of N²-alkylated quaternary β-carbolines as novel antitumor agents” (Eur J Med Chem, 2013) one finds IC50, inhibition in vivo and LD50 data, which are given here for 4 compounds.

The first data set concerns CWR22R. As to the kind of experiment: Cytotoxicity against human 22Rv1 cells by MTT assay. In kind it is functional, cell-based.
Settings: not given
The method, boiled down:
(§1)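 Cell lines were cultured in 96-well microtitre plates at 37 °C in humidified 5% CO₂. Compounds were dissolved in DMSO, at ≤2% (v/v) final in the growth medium. Viability was read by MTT staining, expressed relative to untreated cells.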
Background: Formazan colour is commonly taken as a measure of viable cells.
In the case of `c1ccc(Cn2c3ccccc3c3cc[n+](Cc4ccccc4)cc32)cc1`, the IC50 (commonly the concentration that inhibits the measured activity by half) amounted to 5.7 µM.

The compound `COc1ccc(Cn2c3ccccc3c3cc[n+](Cc4ccccc4)cc32)cc1.[Br-]` yielded a 50% inhibitory concentration (IC50) of 4.8 µM.

As for `[Br-].c1ccc(CCCn2c3ccccc3c3cc[n+](Cc4ccccc4)cc32)cc1`, the IC50 amounted to 3.2 µM.

The next data set concerns BGC-823. As to the kind of experiment: Cytotoxicity against human BGC823 cells by MTT assay. In kind it is functional, cell-based.
Settings: not given
The gist of the method:
as §1
Compound `c1ccc(Cn2c3ccccc3c3cc[n+](Cc4ccccc4)cc32)cc1` showed a concentration for half-maximal inhibition (IC50) of 38.7 µM.

`COc1ccc(Cn2c3ccccc3c3cc[n+](Cc4ccccc4)cc32)cc1.[Br-]`: the IC50 worked out at 17.8 µM.

With `[Br-].c1ccc(CCCn2c3ccccc3c3cc[n+](Cc4ccccc4)cc32)cc1`, the 50% inhibitory concentration (IC50) is 8.5 µM.

System in a further data set: not listed separately
The data set can be described thus: Antitumor activity against mouse Sarcoma 180 cells allografted in mouse assessed as tumor growth inhibition at 1.75 mg/kg, ip qd administered for 7 days measured after 21 days relative to control. In kind it is functional. Conditions: Sarcoma-180, ip, route intraperitoneal, read-out: TGI. The method, boiled down: (§2)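 Tumour cells (S180 sarcoma or Lewis lung) were first grown in mice for 7 days, then harvested. Viable cells (2 × 10⁶/mouse) were injected s.c. into the armpit. Groups of 10 female mice received the compound i.p. once daily for 7 consecutive days, starting 24 h after inoculation. Cyclophosphamide 30 mg/kg served as positive control and vehicle as negative control. Body weights were taken every 3 days. Mice were killed on day 21 post-inoculation, and tumours were excised and weighed to calculate the inhibition rate versus control.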
In the case of `[Br-].c1ccc(CCCn2c3ccccc3c3cc[n+](Cc4ccccc4)cc32)cc1`, the inhibition in vivo at 1.75 mg/kg was determined as 62.1%.

System in a further data set: not listed separately
The data set can be described thus: Cytotoxicity against human ECA109 cells by MTT assay. Conditions: ECa-109. In kind it is functional, cell-based. The method, boiled down:
as §1
The compound `c1ccc(Cn2c3ccccc3c3cc[n+](Cc4ccccc4)cc32)cc1` displayed a half-maximal inhibitory concentration (IC50) of 32.7 µM.

The compound `COc1ccc(Cn2c3ccccc3c3cc[n+](Cc4ccccc4)cc32)cc1.[Br-]` registered an IC50 of 54.3 µM.

`[Br-].c1ccc(CCCn2c3ccccc3c3cc[n+](Cc4ccccc4)cc32)cc1`: the IC50 turned out to be 11.7 µM.

In the next data set the test system is MCF7. As to the kind of experiment: Cytotoxicity against human MCF7 cells by MTT assay. It is filed as functional, cell-based.
Settings: not given
The method, boiled down: as §1
As for `c1ccc(Cn2c3ccccc3c3cc[n+](Cc4ccccc4)cc32)cc1`, 18.7 µM corresponded to half-maximal inhibition (IC50).

Take `COc1ccc(Cn2c3ccccc3c3cc[n+](Cc4ccccc4)cc32)cc1.[Br-]`: the IC50 was determined as 18.7 µM.

`[Br-].c1ccc(CCCn2c3ccccc3c3cc[n+](Cc4ccccc4)cc32)cc1` yielded an IC50 of 14.4 µM.

A further data set has as its system Lewis lung carcinoma cell line. The data set can be described thus: Antitumor activity against mouse LLC cells allografted in mouse assessed as tumor growth inhibition at 1.75 mg/kg, ip qd administered for 7 days measured after 21 days relative to control. In kind it is functional. The following applies: route intraperitoneal, read-out: TGI. The gist of the method: as §2
Take `[Br-].c1ccc(CCCn2c3ccccc3c3cc[n+](Cc4ccccc4)cc32)cc1`: the inhibition in vivo at 1.75 mg/kg was determined as 59.2%.

System in another data set: not listed separately
The data set can be described thus: Cytotoxicity against mouse LLC cells by MTT assay. In kind it is functional, cell-based. Conditions: Lewis lung carcinoma. The method, boiled down:
as §1
For the compound `c1ccc(Cn2c3ccccc3c3cc[n+](Cc4ccccc4)cc32)cc1`, the half-maximal inhibitory concentration (IC50) was below 2 µM.

In turn, `COc1ccc(Cn2c3ccccc3c3cc[n+](Cc4ccccc4)cc32)cc1.[Br-]` registered an IC50 of 4.2 µM.

`[Br-].c1ccc(CCCn2c3ccccc3c3cc[n+](Cc4ccccc4)cc32)cc1` displayed an IC50 of 3.9 µM.

System in the next data set: not listed separately
The data set can be described thus: Antitumor activity against mouse Sarcoma 180 cells allografted in mouse assessed as tumor growth inhibition at 30 mg/kg, ip qd administered for 7 days measured after 21 days relative to control. Conditions: Sarcoma-180, ip, read-out: TGI.
As to `O=P1(N(CCCl)CCCl)NCCCO1` (centres undefined) [CYCLOPHOSPHAMIDE ANHYDROUS], the inhibition in vivo at 30 mg/kg is 85.6%.

For another data set, the system named is Lewis lung carcinoma cell line. As to the kind of experiment: Antitumor activity against mouse LLC cells allografted in mouse assessed as tumor growth inhibition at 30 mg/kg, ip qd administered for 7 days measured after 21 days relative to control. Conditions: read-out: TGI.
Take `O=P1(N(CCCl)CCCl)NCCCO1` (centres undefined) [CYCLOPHOSPHAMIDE ANHYDROUS]: the inhibition in vivo at 30 mg/kg turned out to be 87.3%.

Another data set relates to A-375. The data set can be described thus: Cytotoxicity against human A375 cells by MTT assay. In kind it is functional, cell-based.
Settings: not given
The method, boiled down: as §1
Consider `c1ccc(Cn2c3ccccc3c3cc[n+](Cc4ccccc4)cc32)cc1`, for which 7.8 µM corresponded to half-maximal inhibition (IC50).

Compound `COc1ccc(Cn2c3ccccc3c3cc[n+](Cc4ccccc4)cc32)cc1.[Br-]` showed a 50% inhibitory concentration (IC50) of 9.5 µM.

For `[Br-].c1ccc(CCCn2c3ccccc3c3cc[n+](Cc4ccccc4)cc32)cc1`, the IC50 amounted to 8.7 µM.

The subject of a further data set is SK-OV-3. As to the kind of experiment: Cytotoxicity against human SKOV3 cells by MTT assay.
Settings: not given
In kind it is functional, cell-based. The gist of the method: as §1
On to `c1ccc(Cn2c3ccccc3c3cc[n+](Cc4ccccc4)cc32)cc1`, for which 16.9 µM corresponded to half-maximal inhibition (IC50).

Turning to `COc1ccc(Cn2c3ccccc3c3cc[n+](Cc4ccccc4)cc32)cc1.[Br-]`, it took 19.9 µM to reach half-maximal inhibition (IC50).

Regarding `[Br-].c1ccc(CCCn2c3ccccc3c3cc[n+](Cc4ccccc4)cc32)cc1`, it took 4.4 µM to reach half-maximal inhibition (IC50).

System in another data set: not listed separately
As to the kind of experiment: Acute toxicity in ip dosed C57BL/6 mouse after 14 days. It is filed as organism-based. Conditions: in vivo. The gist of the method: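 C57BL/6 mice (9–12 weeks, 18–22 g), single i.p. dose; watched continuously for 2 h, intermittently over 24 h, then occasionally to day 14 for behaviour, deaths and delayed effects. Survivors killed at day 14; heart, liver, kidneys inspected macroscopically, early deaths also examined. LD50 derived graphically.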
On to `COc1ccc(Cn2c3ccccc3c3cc[n+](Cc4ccccc4)cc32)cc1.[Br-]`, for which the median lethal dose (LD50) (as a rule, the dose expected to kill half of the subjects tested) at 336 h was 19.5 mg/kg.

Compound `[Br-].c1ccc(CCCn2c3ccccc3c3cc[n+](Cc4ccccc4)cc32)cc1` came in with an LD50 at 336 h of 8.9 mg/kg.

System in a further data set: not listed separately
As to the kind of experiment: Antitumor activity against mouse Sarcoma 180 cells allografted in mouse assessed as tumor growth inhibition at 4 mg/kg, ip qd administered for 7 days measured after 21 days relative to control. In kind it is functional. The following applies: Sarcoma-180, ip, route intraperitoneal, read-out: TGI. The method, boiled down: as §2
On to `c1ccc(Cn2c3ccccc3c3cc[n+](Cc4ccccc4)cc32)cc1`, for which the inhibition in vivo at 4 mg/kg came to 45.9%.

The subject of another data set is Lewis lung carcinoma cell line. As to the kind of experiment: Antitumor activity against mouse LLC cells allografted in mouse assessed as tumor growth inhibition at 4 mg/kg, ip qd administered for 7 days measured after 21 days relative to control. It is filed as functional. Conditions: route intraperitoneal, read-out: TGI. The method, boiled down:
as §2
For `c1ccc(Cn2c3ccccc3c3cc[n+](Cc4ccccc4)cc32)cc1`, the inhibition in vivo at 4 mg/kg is 48.5%.

For a further data set, the system named is HT-29. As to the kind of experiment: Cytotoxicity against human HT-29 cells by MTT assay.
Settings: not given
In kind it is functional, cell-based. The method, boiled down: as §1
`c1ccc(Cn2c3ccccc3c3cc[n+](Cc4ccccc4)cc32)cc1`: the 50% inhibitory concentration (IC50) came out at 42.5 µM.

The compound `COc1ccc(Cn2c3ccccc3c3cc[n+](Cc4ccccc4)cc32)cc1.[Br-]` showed a concentration for half-maximal inhibition (IC50) of 19.2 µM.

The compound `[Br-].c1ccc(CCCn2c3ccccc3c3cc[n+](Cc4ccccc4)cc32)cc1` registered an IC50 of 7.6 µM.

The subject of a further data set is HepG2. The data set can be described thus: Cytotoxicity against human HepG2 cells by MTT assay. It is filed as functional, cell-based.
Settings: not given
The method, boiled down:
as §1
In turn, `c1ccc(Cn2c3ccccc3c3cc[n+](Cc4ccccc4)cc32)cc1` yielded a half-maximal inhibitory concentration (IC50) of 34.6 µM.

`COc1ccc(Cn2c3ccccc3c3cc[n+](Cc4ccccc4)cc32)cc1.[Br-]` had an IC50 of 15.9 µM.

Take `[Br-].c1ccc(CCCn2c3ccccc3c3cc[n+](Cc4ccccc4)cc32)cc1`: the half-maximal inhibitory concentration (IC50) came out at 7.9 µM.

The next data set relates to 769-P. The data set can be described thus: Cytotoxicity against human 769-P cells by MTT assay.
Settings: not given
In kind it is functional, cell-based. The method, boiled down: as §1
In turn, `c1ccc(Cn2c3ccccc3c3cc[n+](Cc4ccccc4)cc32)cc1` had a 50% inhibitory concentration (IC50) of 8.7 µM.

On to `COc1ccc(Cn2c3ccccc3c3cc[n+](Cc4ccccc4)cc32)cc1.[Br-]`, for which the IC50 was found to be 7.6 µM.

`[Br-].c1ccc(CCCn2c3ccccc3c3cc[n+](Cc4ccccc4)cc32)cc1` showed a half-inhibitory concentration (IC50) of 4.9 µM.

For a further data set, the system named is LoVo. As to the kind of experiment: Cytotoxicity against human LoVo cells. In kind it is functional, cell-based.
Settings: not given
Compound `c1ccc(Cn2c3ccccc3c3cc[n+](Cc4ccccc4)cc32)cc1` showed an IC50 of 20 µM.
